Experimental data reported in ChEMBL document CHEMBL1212820, “Novel hinge binder improves activity and pharmacokinetic properties of BRAF inhibitors” (J Med Chem, 2010).

Assays:
[1] = target: T1, Serine/threonine-protein kinase B-raf (Homo sapiens, UniProt P15056, V600E); assay: Inhibition of B-Raf V600E mutant
How it was run: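 Enzymatic IC50 determined in vitro against purified V600E BRAF.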

[2] = target: T1, Serine/threonine-protein kinase B-raf; assay: Inhibition of BRAF V600E mutant-mediated ERK phosphorylation in human WM266.4 cells; assay type: cell-based
How it was run: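 Cellular IC50 for inhibition of phosphoERK formation.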

[3] = Growth inhibition of human WM266.4 cells expressing BRAF V600E mutant after 5 days by SRB assay; assay type: functional; conditions: WM 266-4, 120 h
How it was run: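 Antiproliferative SRB assay in WM266.4 (BRAF mutant), WM1361 (NRAS mutant) and D24 (BRAF/NRAS wild-type) melanoma cells, with GI50 derived from the assay.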

T1 sequence (P15056 2-766 V600E limits assumed): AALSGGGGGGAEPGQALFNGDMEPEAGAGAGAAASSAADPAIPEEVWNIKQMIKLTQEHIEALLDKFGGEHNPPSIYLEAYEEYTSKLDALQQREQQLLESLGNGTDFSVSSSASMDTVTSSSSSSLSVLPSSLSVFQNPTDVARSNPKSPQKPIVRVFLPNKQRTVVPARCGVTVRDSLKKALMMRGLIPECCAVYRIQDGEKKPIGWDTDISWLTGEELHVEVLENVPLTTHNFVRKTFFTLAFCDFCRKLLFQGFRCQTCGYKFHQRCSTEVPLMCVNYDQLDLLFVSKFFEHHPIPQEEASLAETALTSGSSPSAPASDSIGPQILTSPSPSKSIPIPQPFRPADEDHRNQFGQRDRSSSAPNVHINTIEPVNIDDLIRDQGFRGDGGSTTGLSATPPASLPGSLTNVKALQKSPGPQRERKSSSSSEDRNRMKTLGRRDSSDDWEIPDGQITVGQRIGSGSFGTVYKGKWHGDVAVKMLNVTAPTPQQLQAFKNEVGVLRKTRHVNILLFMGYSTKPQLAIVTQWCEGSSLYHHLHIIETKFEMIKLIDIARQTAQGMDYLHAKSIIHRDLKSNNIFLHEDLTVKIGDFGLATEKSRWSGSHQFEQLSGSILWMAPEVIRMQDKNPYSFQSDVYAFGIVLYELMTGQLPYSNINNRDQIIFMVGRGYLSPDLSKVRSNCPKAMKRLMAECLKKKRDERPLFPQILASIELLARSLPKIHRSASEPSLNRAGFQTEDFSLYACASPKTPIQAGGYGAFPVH

Row | Structure (SMILES) | IC50 [1] | IC50 [2] | GI50 [3]
1 | CC(C)(C)c1cc(NC(=O)Nc2ccc(Oc3ccnc4[nH]c(=O)c(N)nc34)c3ccccc23)n(-c2ccccc2)n1 | 0.085 µM | 0.007 µM | 0.009 µM
2 | Cc1ccc(-n2nc(C(C)(C)C)cc2NC(=O)Nc2ccc(Oc3ccnc4[nH]c(=O)c(N)nc34)cc2F)cc1 | 0.32 µM | 0.011 µM | 0.008 µM
3 | CC(C)(C)c1cc(NC(=O)Nc2ccc(Oc3ccnc4ncc(=O)[nH]c34)cc2F)n(-c2ccccc2)n1 | 0.94 µM | 0.65 µM | 0.94 µM
4 | Cc1ccc(-n2nc(C(C)(C)C)cc2NC(=O)Nc2ccc(Oc3ccnc4nc(C)c(=O)[nH]c34)c3ccccc23)cc1 | 17 µM | 0.176 µM | 1.5 µM
5 | CN(C)c1nc2c(Oc3ccc(NC(=O)Nc4cc(C(F)(F)F)ccc4F)c(F)c3)ccnc2[nH]1 | 0.025 µM | 6 µM | 0.116 µM
6 | Cc1ccc(-n2nc(C(C)(C)C)cc2NC(=O)Nc2ccc(Oc3ccnc4nc(N5CCOCC5)cnc34)cc2F)cc1 | > 10 µM | 0.28 µM | 0.235 µM
7 | CC(C)(C)c1cc(NC(=O)Nc2ccc(Oc3ccnc4nc(N)c(=O)[nH]c34)c3ccccc23)n(-c2ccccc2)n1 | 0.405 µM | 0.036 µM | 0.018 µM
8 | Nc1nc2c(Oc3ccc(NC(=O)Nc4cc(C(F)(F)F)ccc4F)c4ccccc34)ccnc2[nH]c1=O | 0.005 µM | 0.049 µM | 0.015 µM
9 | O=C(Nc1ccc(Oc2ccnc3ncc(=O)[nH]c23)cc1)Nc1ccc(Cl)c(C(F)(F)F)c1 | 1.29 µM | > 100 µM | 8.8 µM
10 | CSc1cc(Oc2ccnc3ncc(=O)[nH]c23)ccc1NC(=O)Nc1ccc(Cl)c(C(F)(F)F)c1 | 0.071 µM | 3.99 µM | 4.3 µM
11 | O=C(Nc1cccc(Oc2ccnc3ncc(=O)[nH]c23)c1)Nc1cc(C(F)(F)F)ccc1F | 0.105 µM | > 100 µM | 6.1 µM
12 | CN1CCN(c2cnc3c(Oc4ccc(NC(=O)Nc5cc(C(F)(F)F)ccc5F)c(F)c4)ccnc3n2)CC1 | 0.11 µM | 16 µM | 0.12 µM
13 | O=C(Nc1ccc(Oc2ccnc3[nH]c(=O)cnc23)cc1)Nc1ccc(Cl)c(C(F)(F)F)c1 | 0.011 µM | 4.89 µM | 9.1 µM
14 | O=C(Nc1ccc(Oc2ccnc3ncc(=O)[nH]c23)cc1F)Nc1cc(C(F)(F)F)ccc1F | 0.076 µM | 69 µM | 1.8 µM
15 | O=C(Nc1ccc(Oc2ccnc3[nH]c(S)nc23)cc1F)Nc1cc(C(F)(F)F)ccc1F | 0.017 µM | 13 µM | 0.97 µM
16 | O=C(Nc1cc(C(F)(F)F)ccc1F)Nc1ccc(Oc2ccnc3[nH]c(=O)c(C(F)(F)F)nc23)c2ccccc12 | 0.134 µM | > 10 µM | > 10 µM
17 | CSc1cc(Oc2ccnc3[nH]c(=O)cnc23)ccc1NC(=O)Nc1ccc(Cl)c(C(F)(F)F)c1 | 0.004 µM | 0.187 µM | 0.118 µM
18 | CC(C)(C)c1cccc(C(=O)Nc2cccc(Oc3ccnc4ncc(=O)[nH]c34)c2)c1 | 0.034 µM | 3.5 µM | 2.54 µM
19 | O=C(Nc1ccc(Oc2ccnc3[nH]c(=O)cnc23)cc1F)Nc1cc(C(F)(F)F)ccc1F | 0.004 µM | 0.78 µM | 1.3 µM
20 | O=C(Nc1ccc(Cl)c(C(F)(F)F)c1)Nc1ccc(Oc2ccnc3ncc(=O)[nH]c23)cc1F | 0.059 µM | 16 µM | 3.9 µM
21 | O=C(Nc1ccc(Oc2ccnc3[nH]c(=O)c(=O)[nH]c23)cc1)Nc1ccc(Cl)c(C(F)(F)F)c1 | 0.021 µM | 5.2 µM | 3.19 µM
22 | O=C(Nc1cccc(Oc2ccnc3[nH]c(=O)cnc23)c1)Nc1cc(C(F)(F)F)ccc1F | 0.04 µM | 10 µM | 10 µM
23 | Cc1ccc(-n2nc(C(C)(C)C)cc2NC(=O)Nc2ccc(Oc3ccnc4[nH]c(=O)c(C)nc34)c3ccccc23)cc1 | 0.099 µM | 0.005 µM | 0.075 µM
24 | CC(C)(C)c1cc(NC(=O)Nc2ccc(Oc3ccnc4ncc(=O)[nH]c34)c3ccccc23)n(-c2ccccc2)n1 | 0.264 µM | 0.048 µM | 0.073 µM

Row | Structure (SMILES) | IC50 [1] | IC50 [2] | GI50 [3]
25 | CSc1cc(Oc2ccnc3[nH]c(=O)c(=O)[nH]c23)ccc1NC(=O)Nc1ccc(Cl)c(C(F)(F)F)c1 | 0.003 µM | 0.59 µM | 0.22 µM
26 | CC(C)(C)c1cccc(C(=O)Nc2cccc(Oc3ccnc4[nH]c(=O)cnc34)c2)c1 | 0.007 µM | 0.85 µM | 1.7 µM
27 | CN(C)Cc1nc2c(Oc3ccc(NC(=O)Nc4cc(C(F)(F)F)ccc4F)c(F)c3)ccnc2[nH]1 | 0.73 µM | > 10 µM | 1.4 µM
28 | O=C(Nc1cc(C(F)(F)F)ccc1F)Nc1ccc(Oc2ccnc3nc(C(F)(F)F)c(=O)[nH]c23)c2ccccc12 | 1.08 µM | 8.5 µM | 10 µM
29 | Cc1ccc(-n2nc(C(C)(C)C)cc2NC(=O)Nc2ccc(Oc3ccnc4[nH]nnc34)cc2F)cc1 | 1.37 µM | 3.1 µM | 1.98 µM
30 | CC(C)(C)c1cc(NC(=O)c2cccc(Oc3ccnc4[nH]c(=O)cnc34)c2)n(-c2ccccc2)n1 | 0.87 µM | 5 µM | 2 µM
31 | Cn1nc(C(C)(C)C)cc1NC(=O)Nc1ccc(Oc2ccnc3[nH]c(=O)cnc23)cc1F | 0.017 µM | 0.62 µM | 0.76 µM
32 | O=C(Nc1ccc(Oc2ccnc3[nH]cnc23)cc1F)Nc1cc(C(F)(F)F)ccc1F | 0.042 µM | 8.5 µM | 4.85 µM
33 | CSc1cc(Oc2ccnc3[nH]c(=O)c(C)nc23)ccc1NC(=O)Nc1cc(C(C)(C)C)nn1-c1ccccc1 | 0.02 µM | 0.003 µM | 0.004 µM
34 | CNc1cnc2c(Oc3ccc(NC(=O)Nc4cc(C(F)(F)F)ccc4F)c(F)c3)ccnc2n1 | 0.107 µM | 45 µM | 48 µM
35 | CSc1cc(Oc2ccnc3[nH]c(=O)c(=O)[nH]c23)ccc1NC(=O)Nc1cc(C(F)(F)F)ccc1F | 0.002 µM | 0.55 µM | 0.19 µM
36 | CC(C)(C)c1cc(NC(=O)Nc2ccc(Oc3ccnc4nc(N5CCOCC5)cnc34)cc2F)n(-c2ccccc2)n1 | 8.2 µM | 0.75 µM | 0.428 µM
37 | CN(C)c1cnc2c(Oc3ccc(NC(=O)Nc4cc(C(C)(C)C)nn4-c4ccccc4)c(F)c3)ccnc2n1 | > 10 µM | 1.7 µM | 1.1 µM
38 | O=C(Nc1ccc(Oc2ccnc3ncc(=O)[nH]c23)cc1)Nc1cc(C(F)(F)F)ccc1F | 1.29 µM | 4.2 µM | 4 µM
39 | O=C(Nc1cc(C(F)(F)F)ccc1F)Nc1ccc(Oc2ccnc3ncc(=O)[nH]c23)c2ccccc12 | 0.084 µM | 2.07 µM | 0.486 µM
40 | CC(C)(C)c1cc(NC(=O)Nc2ccc(Oc3ccnc4[nH]c(=O)c(=O)[nH]c34)cc2F)n(-c2ccccc2)n1 | 0.19 µM | 0.273 µM | 0.299 µM
41 | CSc1cc(Oc2ccnc3[nH]c(=O)c(C)nc23)ccc1NC(=O)Nc1cc(C(C)(C)C)nn1-c1ccc(C)cc1 | 0.024 µM | 0.006 µM | 0.003 µM
42 | Cc1ccc(-n2nc(C(C)(C)C)cc2NC(=O)Nc2ccc(Oc3ccnc4[nH]c(=O)[nH]c34)cc2F)cc1 | – | – | 0.046 µM
43 | CSc1cc(Oc2ccnc3[nH]c(=O)[nH]c23)ccc1NC(=O)Nc1cc(C(C)(C)C)nn1-c1ccc(C)cc1 | – | – | 0.016 µM
44 | Cc1ccc(-n2nc(C(C)(C)C)cc2NC(=O)Nc2ccc(Oc3ccnc4[nH]c(=O)cnc34)c3ccccc23)cc1 | 0.08 µM | 0.01 µM | 0.08 µM
45 | CSc1cc(Oc2ccnc3ncc(=O)[nH]c23)ccc1NC(=O)Nc1cc(C(F)(F)F)ccc1F | 0.246 µM | 6.6 µM | 5 µM
46 | Nc1nc2c(Oc3ccc(NC(=O)Nc4cc(C(F)(F)F)ccc4F)c(F)c3)ccnc2[nH]c1=O | 0.03 µM | 1.55 µM | 1.55 µM
47 | Cc1ccc(-n2nc(C(C)(C)C)cc2NC(=O)Nc2ccc(Oc3ccnc4c3NCC(=O)N4)cc2F)cc1 | 0.051 µM | 0.011 µM | 0.034 µM
